# Several values for one entry are separate records, joined by “and”; a condition that tells them apart may be missing. Equal values may be shown once.
# Test system: HEK-293T
# Experiment: Multiplex assay against HEK293T;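 for Population Tubulin-Different-Phenotype (%): share of the cells with healthy nuclei that show this phenotype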
# Assay type: toxicity, cell-based
# Details: human, 10 µM, compound concentration 10 uM
# Outline: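 Phenotypes for tubulin, mitochondrial mass and membrane permeability are expressed as per cents of healthy-nucleus cells. Cells were stained live at seeding with Hoechst33342, BioTracker Green Microtubule Cytoskeleton Dye, MitoTracker Red and Annexin V Alexa Fluor 680, then imaged after compound addition on a CQ1 microscope at 37°C and 5% CO2. Machine-learning gating in CellPathfinder separated Hoechst high-intensity objects from normal cells, divided normal cells by nuclear state (healthy, pyknosed, fragmented) and divided pyknosed cells into mitotic or apoptotic.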
smiles,measurement,setting,value
C#Cc1cccc(Nc2ncnc3cc(OCCOC)c(OCCOC)cc23)c1 [ERLOTINIB],Population Apoptotic (%),"12 h, replicate 1",61% and 22% and 23%
same,Population Fragmented Nuclei (%),"12 h, replicate 1",11% and 22% and 20%
same,Population Healthy Nuclei (%),"12 h, replicate 1",23% and 55% and 63%
same,Population Hoechst High Intensity Objects (%),"12 h, replicate 1",14% and 12%
same,Population Membrane Permeable-Phenotype (%),"12 h, replicate 1",8% and 18% and 7%
same,Population Mitotic Cells (%),"12 h, replicate 1",38% and 77% and 76%
same,Population Normal (%),"12 h, replicate 1",85% and 87%
same,Total Cell Count,"12 h, replicate 1",229 and 602 and 657
same,Population Fragmented Nuclei (%),"12 h, replicate 2",12% and 6% and 7%
same,Population Hoechst High Intensity Objects (%),"12 h, replicate 2",5% and 2%
same,Population Mitotic Cells (%),"12 h, replicate 2",49% and 88% and 94%
same,Population Normal (%),"12 h, replicate 2",94% and 97%
same,Population Fragmented Nuclei (%),"24 h, replicate 1",10% and 13% and 15%
same,Population Healthy Nuclei (%),"24 h, replicate 1",31% and 68% and 74%
same,Population Hoechst High Intensity Objects (%),"24 h, replicate 1",16% and 12% and 8%
same,Population Mitotic Cells (%),"24 h, replicate 1",29% and 68% and 78%
same,Population Normal (%),"24 h, replicate 1",83% and 87% and 91%
same,Total Cell Count,"24 h, replicate 1",250 and 573 and 727
same,Population Healthy Nuclei (%),"24 h, replicate 2",38% and 82% and 70%
same,Population Hoechst High Intensity Objects (%),"24 h, replicate 2",2% and 3%
same,Population Normal (%),"24 h, replicate 2",97% and 96%
same,Population Apoptotic (%),"48 h, replicate 1",64%
same,Population Fragmented Nuclei (%),"48 h, replicate 1",20%
same,Population Healthy Nuclei (%),"48 h, replicate 1",22%
same,Population Hoechst High Intensity Objects (%),"48 h, replicate 1",20%
same,Population Membrane Permeable-Phenotype (%),"48 h, replicate 1",2%
same,Population Mitochondria Different-Phenotype (%),"48 h, replicate 1",88%
same,Population Mitotic Cells (%),"48 h, replicate 1",35%
same,Population Normal (%),"48 h, replicate 1",79%
same,Population Pyknosed Nuclei (%),"48 h, replicate 1",57%
same,Population Tubulin-Different-Phenotype (%),"48 h, replicate 1",91%
same,Total Cell Count,"48 h, replicate 1",254
same,Population Apoptotic (%),"48 h, replicate 2",45%
same,Population Fragmented Nuclei (%),"48 h, replicate 2",4%
same,Population Healthy Nuclei (%),"48 h, replicate 2",56%
same,Population Hoechst High Intensity Objects (%),"48 h, replicate 2",5%
same,Population Membrane Permeable-Phenotype (%),"48 h, replicate 2",5%
same,Population Mitochondria Different-Phenotype (%),"48 h, replicate 2",81%
same,Population Mitotic Cells (%),"48 h, replicate 2",54%
same,Population Normal (%),"48 h, replicate 2",94%
same,Population Pyknosed Nuclei (%),"48 h, replicate 2",38%
same,Population Tubulin-Different-Phenotype (%),"48 h, replicate 2",97%
same,Total Cell Count,"48 h, replicate 2",197

# Source: ChEMBL document CHEMBL4689842, “EUbOPEN Chemogenomics Library wave 1” (2021)
